ChEMBL document CHEMBL5724801, “EUbOPEN Chemogenomics Library - Multiplex” (2024)
“And” between values parts separate entries of the source, which are not always exact repeats. Identical values can stand only once.

What was measured:
Assay type in all cases: toxicity, cell-based
[1] = tested on: HEK-293T; test: Multiplex assay against HEK293T; conditions: human
How it was run: (§1)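 Four dyes were applied at seeding to live cells: Hoechst33342, BioTracker Green Microtubule Cytoskeleton Dye, MitoTracker Red and Annexin V Alexa Fluor 680. Imaging after compound addition used a CQ1 microscope at 37°C and 5% CO2. CellPathfinder machine-learning gating then sorted cells into Hoechst high-intensity objects or normal cells, normal cells into healthy, pyknosed or fragmented nuclei, and pyknosed cells into mitotic or apoptotic, with tubulin, mitochondrial-mass and membrane-permeability phenotypes given as per cents of healthy-nucleus cells.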

[2] = tested on: Fibroblast; test: Multiplex assay against human fibroblast; how it was run: as §1
[3] = tested on: U2OS; test: Multiplex assay against U2OS; conditions: human; how it was run: as §1
[4] = 12 h, 1 µM, compound concentration 1 uM
[5] = 12 h, 10 µM, compound concentration 10 uM
[6] = 24 h, 1 µM, compound concentration 1 uM
[7] = 24 h, 10 µM, compound concentration 10 uM
[8] = 48 h, 1 µM, compound concentration 1 uM
[9] = 48 h, 10 µM, compound concentration 10 uM

Structure (SMILES): NC1=NC(=O)/C(=C2\CCNC(=O)c3[nH]c4ccccc4c32)N1
- Population Apoptotic (%) [1, 4]: 13.33% and 11.21%
- Population Fragmented Nuclei (%) [1, 4]: 2.11% and 2.19%
- Population Hoechst High Intensity Objects (%) [1, 4]: 0.52% and 0%
- Population Membrane Permeable-Phenotype (%) [1, 4]: 0.85% and 3.7%
- Population Mitotic Cells (%) [1, 4]: 86.67% and 88.79%
- Population Normal (%) [1, 4]: 99.48% and 100%
- Population Pyknosed Nuclei (%) [1, 4]: 35.62% and 78.1%
- Total Cell Count [1, 4]: 381 and 137
- Population Apoptotic (%) [1, 5]: 8.93% and 12.5%
- Population Fragmented Nuclei (%) [1, 5]: 2.8% and 2.1%
- Population Hoechst High Intensity Objects (%) [1, 5]: 0%
- Population Membrane Permeable-Phenotype (%) [1, 5]: 1% and 0%
- Population Mitochondria Different-Phenotype (%) [1, 5]: 33.83% and 15%
- Population Mitotic Cells (%) [1, 5]: 91.07% and 87.5%
- Population Normal (%) [1, 5]: 100%
- Population Pyknosed Nuclei (%) [1, 5]: 34.78% and 83.92%
- Total Cell Count [1, 5]: 322 and 143
- Population Apoptotic (%) [1, 6]: 12% and 13.98%
- Population Fragmented Nuclei (%) [1, 6]: 1.99% and 1.92%
- Population Healthy Nuclei (%) [1, 6]: 77.28% and 38.46%
- Population Hoechst High Intensity Objects (%) [1, 6]: 0%
- Population Membrane Permeable-Phenotype (%) [1, 6]: 0.86% and 3.33%
- Population Mitochondria Different-Phenotype (%) [1, 6]: 12.45% and 11.67%
- Population Mitotic Cells (%) [1, 6]: 88% and 86.02%
- Population Normal (%) [1, 6]: 100%
- Population Pyknosed Nuclei (%) [1, 6]: 20.73% and 59.62%
- Population Tubulin-Different-Phenotype (%) [1, 6]: 11.37% and 1.67%
- Population Apoptotic (%) [1, 7]: 14.91% and 16%
- Population Fragmented Nuclei (%) [1, 7]: 1.32% and 5.13%
- Population Healthy Nuclei (%) [1, 7]: 73.68% and 30.77%
- Population Hoechst High Intensity Objects (%) [1, 7]: 0%
- Population Membrane Permeable-Phenotype (%) [1, 7]: 0.89% and 6.25%
- Population Mitochondria Different-Phenotype (%) [1, 7]: 13.69% and 18.75%
- Population Mitotic Cells (%) [1, 7]: 85.09% and 84%
- Population Normal (%) [1, 7]: 100%
- Population Pyknosed Nuclei (%) [1, 7]: 25% and 64.1%
- Population Tubulin-Different-Phenotype (%) [1, 7]: 10.42% and 4.17%
- Total Cell Count [1, 7]: 456 and 156
- Population Apoptotic (%) [1, 8]: 9.77% and 15.52%
- Population Fragmented Nuclei (%) [1, 8]: 3.77% and 1.5%
- Population Healthy Nuclei (%) [1, 8]: 86.2% and 69.5%
- Population Hoechst High Intensity Objects (%) [1, 8]: 0.08% and 0%
- Population Membrane Permeable-Phenotype (%) [1, 8]: 3.85% and 3.6%
- Population Mitochondria Different-Phenotype (%) [1, 8]: 10.94% and 10.79%
- Population Mitotic Cells (%) [1, 8]: 90.23% and 84.48%
- Population Normal (%) [1, 8]: 99.92% and 100%
- Population Pyknosed Nuclei (%) [1, 8]: 10.03% and 29%
- Population Apoptotic (%) [1, 9]: 6.19% and 12.05%
- Population Fragmented Nuclei (%) [1, 9]: 2.47% and 2.35%
- Population Healthy Nuclei (%) [1, 9]: 85.57% and 58.69%
- Population Hoechst High Intensity Objects (%) [1, 9]: 0.25% and 0.93%
- Population Membrane Permeable-Phenotype (%) [1, 9]: 2.16% and 0.8%
- Population Mitochondria Different-Phenotype (%) [1, 9]: 22.48% and 16.8%
- Population Mitotic Cells (%) [1, 9]: 93.81% and 87.95%
- Population Normal (%) [1, 9]: 99.75% and 99.07%
- Population Apoptotic (%) [2, 4]: 5.88% and 11.11%
- Population Healthy Nuclei (%) [2, 4]: 60.61% and 85.31%
- Population Hoechst High Intensity Objects (%) [2, 4]: 0%
- Population Membrane Permeable-Phenotype (%) [2, 4]: 2% and 1.91%
- Population Mitochondria Different-Phenotype (%) [2, 4]: 8% and 7.66%
- Population Mitotic Cells (%) [2, 4]: 94.12% and 88.89%
- Population Normal (%) [2, 4]: 100%
- Population Pyknosed Nuclei (%) [2, 4]: 20.61% and 11.02%
- Population Tubulin-Different-Phenotype (%) [2, 4]: 10% and 11.48%
- Total Cell Count [2, 4]: 165 and 245
- Population Fragmented Nuclei (%) [2, 5]: 8.29% and 5.11%
- Population Healthy Nuclei (%) [2, 5]: 63.9% and 72.73%
- Population Hoechst High Intensity Objects (%) [2, 5]: 0%
- Population Membrane Permeable-Phenotype (%) [2, 5]: 3.82% and 2.34%
- Population Mitochondria Different-Phenotype (%) [2, 5]: 7.63% and 9.38%
- Population Mitotic Cells (%) [2, 5]: 92.98% and 76.92%
- Population Normal (%) [2, 5]: 100%
- Population Pyknosed Nuclei (%) [2, 5]: 27.8% and 22.16%
- Population Tubulin-Different-Phenotype (%) [2, 5]: 9.92% and 14.06%
- Total Cell Count [2, 5]: 205 and 176
- Population Apoptotic (%) [2, 6]: 10% and 14.71%
- Population Fragmented Nuclei (%) [2, 6]: 10% and 5.2%
- Population Healthy Nuclei (%) [2, 6]: 73.33% and 81.2%
- Population Hoechst High Intensity Objects (%) [2, 6]: 0%
- Population Membrane Permeable-Phenotype (%) [2, 6]: 6.06% and 1.48%
- Population Mitochondria Different-Phenotype (%) [2, 6]: 3.79% and 8.37%
- Population Mitotic Cells (%) [2, 6]: 90% and 85.29%
- Population Normal (%) [2, 6]: 100%
- Population Pyknosed Nuclei (%) [2, 6]: 16.67% and 13.6%
- Population Tubulin-Different-Phenotype (%) [2, 6]: 12.12% and 11.33%
- Total Cell Count [2, 6]: 180 and 250
- Population Apoptotic (%) [2, 7]: 4.92% and 12.82%
- Population Fragmented Nuclei (%) [2, 7]: 6.84% and 5.46%
- Population Healthy Nuclei (%) [2, 7]: 67.09% and 73.22%
- Population Hoechst High Intensity Objects (%) [2, 7]: 0%
- Population Membrane Permeable-Phenotype (%) [2, 7]: 5.1% and 0%
- Population Mitochondria Different-Phenotype (%) [2, 7]: 3.82% and 5.97%
- Population Mitotic Cells (%) [2, 7]: 95.08% and 87.18%
- Population Normal (%) [2, 7]: 100%
- Population Pyknosed Nuclei (%) [2, 7]: 26.07% and 21.31%
- Population Tubulin-Different-Phenotype (%) [2, 7]: 12.1% and 15.67%
- Total Cell Count [2, 7]: 234 and 183
- Population Fragmented Nuclei (%) [2, 8]: 13% and 5%
- Population Healthy Nuclei (%) [2, 8]: 83% and 91.25%
- Population Hoechst High Intensity Objects (%) [2, 8]: 0%
- Population Membrane Permeable-Phenotype (%) [2, 8]: 1.2% and 2.74%
- Population Mitotic Cells (%) [2, 8]: 87.5% and 55.56%
- Population Normal (%) [2, 8]: 100%
- Population Pyknosed Nuclei (%) [2, 8]: 4% and 3.75%
- Population Tubulin-Different-Phenotype (%) [2, 8]: 6.02% and 11.42%
- Total Cell Count [2, 8]: 200 and 240
- Population Apoptotic (%) [2, 9]: 19.05% and 14.29%
- Population Fragmented Nuclei (%) [2, 9]: 4.95% and 6.88%
- Population Healthy Nuclei (%) [2, 9]: 87.63% and 85.71%
- Population Hoechst High Intensity Objects (%) [2, 9]: 0%
- Population Membrane Permeable-Phenotype (%) [2, 9]: 0.4% and 4.32%
- Population Mitochondria Different-Phenotype (%) [2, 9]: 11.69% and 2.47%
- Population Mitotic Cells (%) [2, 9]: 80.95% and 85.71%
- Population Normal (%) [2, 9]: 100%
- Population Pyknosed Nuclei (%) [2, 9]: 7.42% and 7.41%
- Population Tubulin-Different-Phenotype (%) [2, 9]: 6.45% and 14.2%
- Total Cell Count [2, 9]: 283 and 189
- Population Apoptotic (%) [3, 4]: 44.68% and 29.17%
- Population Fragmented Nuclei (%) [3, 4]: 0.45% and 1.59%
- Population Healthy Nuclei (%) [3, 4]: 89.06% and 85.71%
- Population Hoechst High Intensity Objects (%) [3, 4]: 0%
- Population Membrane Permeable-Phenotype (%) [3, 4]: 1.75% and 0.62%
- Population Mitochondria Different-Phenotype (%) [3, 4]: 0% and 9.26%
- Population Mitotic Cells (%) [3, 4]: 55.32% and 70.83%
- Population Normal (%) [3, 4]: 100%
- Population Pyknosed Nuclei (%) [3, 4]: 10.49% and 12.7%
- Population Tubulin-Different-Phenotype (%) [3, 4]: 1.25% and 0%
- Total Cell Count [3, 4]: 448 and 189
- Population Apoptotic (%) [3, 5]: 37.14% and 30.43%
- Population Fragmented Nuclei (%) [3, 5]: 3.07% and 2.13%
- Population Healthy Nuclei (%) [3, 5]: 84.98% and 85.64%
- Population Hoechst High Intensity Objects (%) [3, 5]: 0%
- Population Membrane Permeable-Phenotype (%) [3, 5]: 1.2% and 1.86%
- Population Mitochondria Different-Phenotype (%) [3, 5]: 0% and 5.59%
- Population Mitotic Cells (%) [3, 5]: 62.86% and 69.57%
- Population Normal (%) [3, 5]: 100%
- Population Pyknosed Nuclei (%) [3, 5]: 11.95% and 12.23%
- Population Tubulin-Different-Phenotype (%) [3, 5]: 2.01% and 0%
- Total Cell Count [3, 5]: 293 and 188
- Population Apoptotic (%) [3, 6]: 52.94% and 37.04%
- Population Fragmented Nuclei (%) [3, 6]: 2.55% and 1.59%
- Population Healthy Nuclei (%) [3, 6]: 89.31% and 87.7%
- Population Hoechst High Intensity Objects (%) [3, 6]: 0%
- Population Membrane Permeable-Phenotype (%) [3, 6]: 0.54% and 0.9%
- Population Mitochondria Different-Phenotype (%) [3, 6]: 0.36% and 4.07%
- Population Mitotic Cells (%) [3, 6]: 47.06% and 62.96%
- Population Normal (%) [3, 6]: 100%
- Population Pyknosed Nuclei (%) [3, 6]: 8.13% and 10.71%
- Population Tubulin-Different-Phenotype (%) [3, 6]: 0.54% and 0%
- Total Cell Count [3, 6]: 627 and 252
- Population Apoptotic (%) [3, 7]: 43.59% and 37.5%
- Population Fragmented Nuclei (%) [3, 7]: 2.31% and 2.43%
- Population Healthy Nuclei (%) [3, 7]: 87.69% and 84.62%
- Population Hoechst High Intensity Objects (%) [3, 7]: 0%
- Population Membrane Permeable-Phenotype (%) [3, 7]: 0.88% and 1.91%
- Population Mitochondria Different-Phenotype (%) [3, 7]: 0.29% and 5.26%
- Population Mitotic Cells (%) [3, 7]: 56.41% and 62.5%
- Population Normal (%) [3, 7]: 100%
- Population Pyknosed Nuclei (%) [3, 7]: 10% and 12.96%
- Population Tubulin-Different-Phenotype (%) [3, 7]: 0.58% and 0%
- Total Cell Count [3, 7]: 390 and 247
- Population Apoptotic (%) [3, 8]: 41.94% and 47.37%
- Population Fragmented Nuclei (%) [3, 8]: 4.36% and 0.45%
- Population Healthy Nuclei (%) [3, 8]: 87.84% and 91.01%
- Population Hoechst High Intensity Objects (%) [3, 8]: 0%
- Population Membrane Permeable-Phenotype (%) [3, 8]: 0.76% and 1.73%
- Population Mitochondria Different-Phenotype (%) [3, 8]: 0.1% and 2.22%
- Population Mitotic Cells (%) [3, 8]: 58.06% and 52.63%
- Population Normal (%) [3, 8]: 100%
- Population Pyknosed Nuclei (%) [3, 8]: 7.8% and 8.54%
- Population Tubulin-Different-Phenotype (%) [3, 8]: 0.86% and 0.99%
- Total Cell Count [3, 8]: 1192 and 445
- Population Apoptotic (%) [3, 9]: 40.28% and 50%
- Population Fragmented Nuclei (%) [3, 9]: 3.29% and 1.05%
- Population Healthy Nuclei (%) [3, 9]: 87.22% and 88.98%
- Population Hoechst High Intensity Objects (%) [3, 9]: 0%
- Population Membrane Permeable-Phenotype (%) [3, 9]: 0.6% and 0.29%
- Population Mitochondria Different-Phenotype (%) [3, 9]: 0% and 4.72%
- Population Mitotic Cells (%) [3, 9]: 59.72% and 50%
- Population Normal (%) [3, 9]: 100%
- Population Pyknosed Nuclei (%) [3, 9]: 9.49% and 9.97%
- Population Tubulin-Different-Phenotype (%) [3, 9]: 0.15% and 0.29%
- Total Cell Count [3, 9]: 759 and 381
